Experimental findings from ChEMBL document CHEMBL1147090, “Effect of antibiotics on Staphylococcus aureus producing Panton-Valentine leukocidin” (2007) are described below.

Converted amounts (≈) assume the structure as drawn. The source made the active and inactive calls. The calls are words filed in the database; no cut-off is given here.

The MIC is the least concentration at which growth counts as inhibited.

The test system of assay [1] is Staphylococcus aureus. In words: Antibacterial activity against community acquired methicillin-resistant Staphylococcus aureus HT20041010 in CCY media. The class given is functional. The essentials:
(§1)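 MIC by CLSI-standard broth microdilution, run both in Mueller-Hinton broth and in casein hydrolysate-yeast extract (CCY) medium. Inoculum 5 × 10^5 CFU/ml.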

Assay [2] relates to Staphylococcus aureus. The assay can be described thus: Decrease in Panton-Valentine leukocidin level in community acquired methicillin-resistant Staphylococcus aureus HT20041010 in CYY medium. The class given is functional, organism-based. Summed up: (§2)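 Viable counts by plating diluted broth. Supernatant PVL measured by sandwich ELISA. μg PVL per log10 CFU is expressed as a percentage of the drug-free control. Means ± SD of five (LUG855) or three (clinical isolates) experiments. One-way ANOVA with Dunnett's test.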

Assay [3] relates to Staphylococcus aureus. In words: Decrease in Panton-Valentine leukocidin level in community acquired methicillin-resistant Staphylococcus aureus HT20040332 in CYY medium. The assay is classed as functional, organism-based. Summed up:
as §2

The test system of assay [4] is Staphylococcus aureus. The assay can be described thus: Antibacterial activity against community acquired methicillin-resistant Staphylococcus aureus HT20030203 in Mueller-Hinton medium. The assay is classed as functional. The essentials: as §1
Assay [5] deals with Staphylococcus aureus. The assay can be described thus: Decrease in Panton-Valentine leukocidin level in community acquired methicillin-resistant Staphylococcus aureus HT20030203 in CYY medium. The class given is functional, organism-based. The essentials: as §2
For assay [6], the system named is Staphylococcus aureus. In words: Antibacterial activity against community acquired methicillin-resistant Staphylococcus aureus HT20041010 in Mueller-Hinton medium. The class given is functional. Summed up:
as §1

Assay [7] relates to Staphylococcus aureus. The assay can be described thus: Antibacterial activity against community acquired methicillin-resistant Staphylococcus aureus HT20040332 in CCY media. The class given is functional. Summed up:
as §1

Assay [8] deals with Staphylococcus aureus. The assay can be described thus: Decrease in Panton-Valentine leukocidin level in Staphylococcus aureus LUG855 in CCY medium. The assay is classed as functional, organism-based. Summed up:
as §2

The subject of assay [9] is Staphylococcus aureus. The assay can be described thus: Antibacterial activity against community acquired methicillin-resistant Staphylococcus aureus HT20040332 in Mueller-Hinton medium. The class given is functional. The essentials:
as §1

The test system of assay [10] is Staphylococcus aureus. The assay can be described thus: Decrease in Panton-Valentine leukocidin level in community acquired methicillin-resistant Staphylococcus aureus HT20020488 in CYY medium. The class given is functional, organism-based. Summed up:
as §2

The subject of assay [11] is Staphylococcus aureus. In words: Antibacterial activity against community acquired methicillin-resistant Staphylococcus aureus HT20020488 in Mueller-Hinton medium. The class given is functional. Summed up:
as §1

For assay [12], the system named is Staphylococcus aureus. In words: Antibacterial activity against community acquired methicillin-resistant Staphylococcus aureus HT20020488 in CCY medium. The assay is classed as functional. The essentials: as §1
For assay [13], the system named is Staphylococcus aureus. The assay can be described thus: Decrease in Panton-Valentine leukocidin level in community acquired methicillin-resistant Staphylococcus aureus HT20010734 in CYY medium. The assay is classed as functional, organism-based. Summed up: as §2
For assay [14], the system named is Staphylococcus aureus. The assay can be described thus: Antibacterial activity against Staphylococcus aureus LUG855 in CCY media. The assay is classed as functional. Summed up: as §1
The test system of assay [15] is Staphylococcus aureus. The assay can be described thus: Antibacterial activity against community acquired methicillin-resistant Staphylococcus aureus HT20010734 in Mueller-Hinton medium. The class given is functional. Summed up:
as §1

The subject of assay [16] is Staphylococcus aureus. The assay can be described thus: Antibacterial activity against Staphylococcus aureus LUG855 in Mueller-Hinton medium. The assay is classed as functional. Summed up: as §1
In assay [17] the test system is Staphylococcus aureus. In words: Antibacterial activity against community acquired methicillin-resistant Staphylococcus aureus HT20010734 in CCY medium. The class given is functional. Summed up: as §1
Assay [18] deals with Staphylococcus aureus. In words: Antibacterial activity against community acquired methicillin-resistant Staphylococcus aureus HT20030203 in CCY media. The assay is classed as functional. The essentials:
as §1

The subject of assay [19] is Staphylococcus aureus. In words: Increase in Panton-Valentine leukocidin level in Staphylococcus aureus LUG855 in CCY medium. The class given is functional, organism-based. The essentials:
as §2

The subject of assay [20] is Staphylococcus aureus. In words: Increase in Panton-Valentine leukocidin level in community acquired methicillin-resistant Staphylococcus aureus HT20040332 in CYY medium. The class given is functional, organism-based. Summed up:
as §2

Assay [21] deals with Staphylococcus aureus. In words: Increase in Panton-Valentine leukocidin level in community acquired methicillin-resistant Staphylococcus aureus HT20041010 in CYY medium. The class given is functional, organism-based. Summed up:
as §2

The test system of assay [22] is Staphylococcus aureus. The assay can be described thus: Increase in Panton-Valentine leukocidin level in community acquired methicillin-resistant Staphylococcus aureus HT20030203 in CYY medium. The class given is functional, organism-based. The essentials:
as §2

Assay [23] relates to Staphylococcus aureus. The assay can be described thus: Increase in Panton-Valentine leukocidin level in community acquired methicillin-resistant Staphylococcus aureus HT20010734 in CYY medium. The class given is functional, organism-based. The essentials: as §2

With `CCC[C@@H]1C[C@@H](C(=O)N[C@@H]([C@H]2O[C@H](SC)[C@H](O)[C@@H](O)[C@H]2O)[C@H](C)Cl)N(C)C1` [CLINDAMYCIN], the MIC in the assay with Staphylococcus aureus [1] is > 128 µg/mL; in the assay with Staphylococcus aureus [4], 0.12 µg/mL (≈ 0.282 µM); with Staphylococcus aureus [6], > 128 µg/mL; with Staphylococcus aureus [7], > 128 µg/mL; in the assay with Staphylococcus aureus [9], > 128 µg/mL; in the assay with Staphylococcus aureus [11], > 128 µg/mL. Also, the MIC is > 128 µg/mL against Staphylococcus aureus [12]; 0.12 µg/mL (≈ 0.282 µM) in the assay on Staphylococcus aureus [14]; 0.12 µg/mL (≈ 0.282 µM) in the assay with Staphylococcus aureus [15]; 0.06 µg/mL (≈ 0.141 µM) in the assay with Staphylococcus aureus [16]; 0.25 µg/mL (≈ 0.588 µM) against Staphylococcus aureus [17]; 0.25 µg/mL (≈ 0.588 µM) in the assay with Staphylococcus aureus [18]. Moreover, the Activity result in the assay with Staphylococcus aureus [2], in the assay with Staphylococcus aureus [3], with Staphylococcus aureus [5], with Staphylococcus aureus [8], in the assay with Staphylococcus aureus [10] and in the assay with Staphylococcus aureus [13] was “Dose-dependent effect” each time.

Take `CC(=O)NC[C@H]1CN(c2ccc(N3CCOCC3)c(F)c2)C(=O)O1` [LINEZOLID]: the Activity result in the assay with Staphylococcus aureus [2], with Staphylococcus aureus [3], in the assay on Staphylococcus aureus [5], with Staphylococcus aureus [8], with Staphylococcus aureus [10] and with Staphylococcus aureus [13] was “Dose-dependent effect” throughout. Further, the MIC amounted to 1 µg/mL (≈ 2.96 µM) against Staphylococcus aureus [4]; 1 µg/mL (≈ 2.96 µM) with Staphylococcus aureus [6]; 1 µg/mL (≈ 2.96 µM) in the assay with Staphylococcus aureus [9]; 0.5 µg/mL (≈ 1.48 µM) against Staphylococcus aureus [11]; 0.5 µg/mL (≈ 1.48 µM) in the assay with Staphylococcus aureus [15]; 1 µg/mL (≈ 2.96 µM) with Staphylococcus aureus [16].

With `CC(=O)O[C@H]1C[C@@]2(C)[C@@H](C[C@@H](O)[C@H]3[C@@]4(C)CC[C@@H](O)[C@@H](C)[C@@H]4CC[C@@]32C)/C1=C(\CCC=C(C)C)C(=O)O` [FUSIDIC ACID], the MIC in the assay with Staphylococcus aureus [1] is 128 µg/mL (≈ 248 µM); against Staphylococcus aureus [4] it was 0.12 µg/mL (≈ 0.232 µM); against Staphylococcus aureus [6], > 128 µg/mL; with Staphylococcus aureus [11], 4 µg/mL (≈ 7.74 µM); in the assay on Staphylococcus aureus [12] it was 4 µg/mL (≈ 7.74 µM); with Staphylococcus aureus [14], < 0.03 µg/mL. For the same compound, the figures for the MIC in the assay with Staphylococcus aureus [16] and in the assay with Staphylococcus aureus [18] were < 0.03 µg/mL and 0.06 µg/mL (≈ 0.116 µM), respectively.

As for `Cc1onc(-c2ccccc2)c1C(=O)N[C@@H]1C(=O)N2[C@@H]1SC(C)(C)[C@@H]2C(=O)O` [OXACILLIN], the MIC came out at 16 µg/mL (≈ 39.9 µM) against Staphylococcus aureus [1]; 32 µg/mL (≈ 79.7 µM) in the assay on Staphylococcus aureus [4]; 32 µg/mL (≈ 79.7 µM) with Staphylococcus aureus [6]; 8 µg/mL (≈ 19.9 µM) in the assay with Staphylococcus aureus [7]; 16 µg/mL (≈ 39.9 µM) in the assay on Staphylococcus aureus [9]; 8 µg/mL (≈ 19.9 µM) against Staphylococcus aureus [11]. The MIC in the assay with Staphylococcus aureus [12] stood at 8 µg/mL (≈ 19.9 µM); against Staphylococcus aureus [14] it was 0.06 µg/mL (≈ 0.149 µM); against Staphylococcus aureus [15] it was 32 µg/mL (≈ 79.7 µM); in the assay with Staphylococcus aureus [16], 0.12 µg/mL (≈ 0.299 µM); in the assay on Staphylococcus aureus [17], 16 µg/mL (≈ 39.9 µM); against Staphylococcus aureus [18], 16 µg/mL (≈ 39.9 µM). Besides, the result in the assay with Staphylococcus aureus [19], with Staphylococcus aureus [20], with Staphylococcus aureus [21], in the assay with Staphylococcus aureus [22] and with Staphylococcus aureus [23] was Active.
